# Data reported in ChEMBL document CHEMBL1124882, “Synthesis and evaluation of 1,2,2-tris(sulfonyl)hydrazines as antineoplastic and trypanocidal agents” (1990).
# What was measured:
# [1] = organism: Mus musculus; test: Effect of aging of compound on the activity after 200 min; assay type: functional
# In short: (§1)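 Compound, 1 M stock in DMSO, diluted 100 µL into 9.9 mL 200 mM potassium phosphate pH 7.6 at 37 °C; aliquots taken at timed intervals and injected ip (20 µL/g, effective initial dose 0.2 mmol/kg) into female CD-1 mice infected ip with 10⁶ T. rhodesiense Y Tat 1.1, 3 days post-infection; 3–4 mice/group; read-out days survived beyond vehicle controls.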
# [2] = organism: Mus musculus; test: (§2) Percentage of mice survived after 60 days of treatment with the compound was determined.; assay type: functional
# In short: (§3)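 Mice implanted ip with 10⁶ L1210 leukemia cells (also P388 leukemia and Sarcoma 180); drug given ip in DMSO (≤0.025 mL) once daily for 6 consecutive days from 24 h after implantation, or as single dose; groups of five; vehicle controls. %T/C = mean survival treated/control ×100, excluding 60-day survivors, which are reported separately; weight change from onset to end of therapy used as toxicity.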
# [3] = organism: Mus musculus; test: Effect of aging of compound on the activity after 0 min; assay type: functional; in short: as §1
# [4] = organism: Mus musculus; test: Effect of aging of compound on the activity after 100 min; assay type: functional; in short: as §1
# [5] = system: L1210; test: Evaluated for average percent change in body weight from onset to termination of therapy against L1210 Leukemia cells in mice after 150 mg/kg dose administration.; assay type: functional, Mus musculus
# In short: (§4)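 Recipient mice each received 0.1 mL of suspension containing 10⁶ L1210 cells. The line was kept in RPMI 1640 with 10% FBS and was re-passaged i.p. in CD2F1 donor mice every 8 weeks. Drug was given i.p. in DMSO (≤0.025 mL) once daily for 6 consecutive days, starting 24 h after implantation. Groups held 5–10 mice, with vehicle controls. Value is average % body-weight change from onset to end of therapy.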
# [6] = system: L1210; test: Average survival time of treated group / control group x(100) was determined.; assay type: functional, Mus musculus; in short: as §3
# [7] = system: L1210; test: Evaluated for average percent change in body weight from onset to termination of therapy against L1210 Leukemia cells in mice after 40 mg/kg dose administration.; assay type: functional, Mus musculus; in short: as §4
# [8] = system: L1210; test: as §2; assay type: functional, Mus musculus; parameters: concentration or dose not given beside the values; in short: as §3
# [9] = system: L1210; test: Evaluated for average percent change in body weight from onset to termination of therapy against L1210 Leukemia cells in mice after 200 mg/kg dose administration.; assay type: functional, Mus musculus; in short: as §4
# [10] = system: L1210; test: Evaluated for average percent change in body weight from onset to termination of therapy against L1210 Leukemia cells in mice after 15 mg/kg dose administration.; assay type: functional, Mus musculus
# In short: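 Mice were implanted with 10⁶ L1210 cells in 0.1 mL, from a line kept in culture and passaged in CD2F1 donor mice. A single i.p. dose was given in DMSO (≤0.025 mL). Groups held 5–10 mice, with vehicle-treated tumor-bearing controls. Read-out is average percent body-weight change from onset to termination of therapy, used as the toxicity index.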
# [11] = system: L1210; test: Evaluated for average percent change in body weight from onset to termination of therapy against L1210 Leukemia cells in mice after 100 mg/kg dose administration.; assay type: functional, Mus musculus; in short: as §4
# [12] = system: L1210; test: Evaluated for average percent change in body weight from onset to termination of therapy against L1210 Leukemia cells in mice after 60 mg/kg dose administration.; assay type: functional, Mus musculus; in short: as §4
SMILES,Change in weight [5] [%],T/C [6] [%],Survival [8] [%],other results
CN(N(S(C)(=O)=O)S(C)(=O)=O)S(C)(=O)=O,-7.7,–,–,Mean increase in survival [1]: 1.2 days; Survival [2]: 0%; Mean increase in survival [3]: 6.3 days; Mean increase in survival [4]: 3.7 days
CN(NS(C)(=O)=O)S(C)(=O)=O,–,180,0,Change in weight [7]: -5.8%
CS(=O)(=O)N(CCBr)N(S(C)(=O)=O)S(C)(=O)=O,-2,–,0,–
CS(=O)(=O)N(N(CCCl)S(=O)(=O)c1ccccc1)S(C)(=O)=O,0.5,–,40,–
COc1ccc(S(=O)(=O)N(CCCl)N(S(C)(=O)=O)S(C)(=O)=O)cc1,–,–,100,Change in weight [9]: 5.9%
CS(=O)(=O)NN(CCCl)S(C)(=O)=O [VPN-4090CE],–,130,40,Change in weight [10]: -3.3%
CS(=O)(=O)OCCN(N(S(C)(=O)=O)S(C)(=O)=O)S(C)(=O)=O,–,–,0,Change in weight [11]: -4.2%
CS(=O)(=O)N(CCCl)N(S(C)(=O)=O)S(C)(=O)=O,–,–,100,Change in weight [12]: -7.2%
CS(=O)(=O)N(CCI)N(S(C)(=O)=O)S(C)(=O)=O,8,110,0,–
Cc1ccc(S(=O)(=O)N(CCCl)N(S(C)(=O)=O)S(C)(=O)=O)cc1,-12,210,60,–
CS(=O)(=O)N(N(CCCl)S(=O)(=O)c1ccc(Br)cc1)S(C)(=O)=O,0.9,–,60,–
CS(=O)(=O)N(N(CCCl)S(=O)(=O)c1ccc(Cl)cc1)S(C)(=O)=O,–,–,60,Change in weight [9]: -3.4%
